Measured values: ChEMBL document CHEMBL1208724, “A new group of oxime carbamates as reversible inhibitors of fatty acid amide hydrolase” (Bioorg Med Chem Lett, 2010)
pIC50: −log10 of the molar value. The source made the active and inactive calls. The calls are words filed in the database; no cut-off is given here.

What was measured:
[1] = biological target: T1, Fatty-acid amide hydrolase 1 (Mus musculus, UniProt O08914); assay: Inhibition of mouse brain FAAH assessed as conversion of [3H-ethanolamine]AEA to [3H]ethanolamine by scintillation counting
T1 sequence (O08914 whole entry): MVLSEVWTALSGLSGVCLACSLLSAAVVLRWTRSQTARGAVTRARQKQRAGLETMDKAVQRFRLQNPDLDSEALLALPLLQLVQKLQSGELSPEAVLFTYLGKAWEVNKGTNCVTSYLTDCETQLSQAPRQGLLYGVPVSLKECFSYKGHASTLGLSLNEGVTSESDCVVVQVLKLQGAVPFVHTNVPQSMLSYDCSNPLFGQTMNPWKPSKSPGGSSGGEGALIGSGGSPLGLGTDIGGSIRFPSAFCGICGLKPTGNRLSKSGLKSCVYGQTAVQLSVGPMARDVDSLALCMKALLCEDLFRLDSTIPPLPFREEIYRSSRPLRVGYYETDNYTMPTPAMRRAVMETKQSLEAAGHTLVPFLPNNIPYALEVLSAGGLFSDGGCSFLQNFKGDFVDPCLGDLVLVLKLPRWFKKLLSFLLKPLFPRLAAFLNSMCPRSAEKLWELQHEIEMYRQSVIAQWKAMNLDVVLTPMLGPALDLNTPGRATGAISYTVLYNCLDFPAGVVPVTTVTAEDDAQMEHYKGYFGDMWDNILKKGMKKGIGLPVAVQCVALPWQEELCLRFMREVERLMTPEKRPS

[2] = biological target: Fatty-acid amide hydrolase 1 (Mus musculus) (UniProt O08914); assay: Inhibition of mouse brain FAAH assessed as residual activity
Method in brief: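 FAAH was pre-incubated 20 min with an excess of inhibitor, then dialyzed 18 h at 4 °C against 20 mM Tris–HCl (pH 7.0). Residual activity was assayed before and after dialysis and compared with untreated controls. In a separate run, enzyme was pre-incubated with inhibitor at room temperature for 0–60 min before substrate turnover was measured. Values are means ± S.D. of three independent experiments.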

Cannabinoid receptor 1 = Cannabinoid receptor 1 (Mus musculus, UniProt P47746); assay: Inhibition of mouse brain CB1 receptor
Sequence of Cannabinoid receptor 1 (P47746 whole entry): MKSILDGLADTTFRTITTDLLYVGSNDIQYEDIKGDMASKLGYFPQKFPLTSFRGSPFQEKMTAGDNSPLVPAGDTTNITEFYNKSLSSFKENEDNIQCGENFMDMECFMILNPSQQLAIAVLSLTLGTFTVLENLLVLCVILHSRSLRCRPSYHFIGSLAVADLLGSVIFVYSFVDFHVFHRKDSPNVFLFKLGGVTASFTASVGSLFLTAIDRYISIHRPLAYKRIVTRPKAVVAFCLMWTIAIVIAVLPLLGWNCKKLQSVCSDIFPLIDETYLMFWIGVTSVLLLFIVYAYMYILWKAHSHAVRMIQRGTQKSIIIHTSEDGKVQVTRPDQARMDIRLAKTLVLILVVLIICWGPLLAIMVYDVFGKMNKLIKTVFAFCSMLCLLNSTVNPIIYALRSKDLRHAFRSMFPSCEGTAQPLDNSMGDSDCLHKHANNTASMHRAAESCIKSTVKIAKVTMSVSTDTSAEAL

Cannabinoid receptor 2 = Cannabinoid receptor 2 (Mus musculus, UniProt P47936); assay: Inhibition of mouse brain CB2 receptor
Sequence of Cannabinoid receptor 2 (P47936 whole entry): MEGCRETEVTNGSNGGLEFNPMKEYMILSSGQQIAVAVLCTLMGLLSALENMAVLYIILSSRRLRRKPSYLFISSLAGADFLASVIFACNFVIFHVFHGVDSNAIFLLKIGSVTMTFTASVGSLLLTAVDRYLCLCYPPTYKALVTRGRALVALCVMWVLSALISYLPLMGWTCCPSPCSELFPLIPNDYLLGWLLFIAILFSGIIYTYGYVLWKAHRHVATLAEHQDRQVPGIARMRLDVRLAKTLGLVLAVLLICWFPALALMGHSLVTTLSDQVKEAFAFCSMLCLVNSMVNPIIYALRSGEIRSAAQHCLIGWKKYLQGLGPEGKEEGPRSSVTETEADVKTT

[3] = biological target: Transient receptor potential cation channel subfamily V member 1 (Mus musculus, UniProt Q704Y3); assay: Inhibition of mouse TRPV1 receptor
[4] = Inhibition of mouse brain AMT
[5] = biological target: N-acyl-phosphatidylethanolamine-hydrolyzing phospholipase D (Mus musculus, UniProt Q8BH82); assay: Inhibition of mouse NAPEPLD
Sequence of N-acyl-phosphatidylethanolamine-hydrolyzing phospholipase D (Q8BH82 whole entry): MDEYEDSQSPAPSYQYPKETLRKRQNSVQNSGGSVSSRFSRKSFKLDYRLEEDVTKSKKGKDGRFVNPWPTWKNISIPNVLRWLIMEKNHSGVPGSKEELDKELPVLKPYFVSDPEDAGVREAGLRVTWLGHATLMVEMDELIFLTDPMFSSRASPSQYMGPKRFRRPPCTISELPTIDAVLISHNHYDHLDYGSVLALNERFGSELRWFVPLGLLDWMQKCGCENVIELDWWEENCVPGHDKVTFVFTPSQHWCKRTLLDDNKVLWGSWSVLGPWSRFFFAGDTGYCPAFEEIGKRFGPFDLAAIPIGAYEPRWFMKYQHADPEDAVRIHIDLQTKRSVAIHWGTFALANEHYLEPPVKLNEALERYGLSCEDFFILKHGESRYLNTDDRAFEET

Adenosine receptor A1 = Adenosine receptor A1 (Homo sapiens, UniProt P30542); assay: Displacement of [3H]DPCPX from human recombinant A1 receptor expressed in CHO cells; format: cell-based
Sequence of Adenosine receptor A1 (P30542 whole entry): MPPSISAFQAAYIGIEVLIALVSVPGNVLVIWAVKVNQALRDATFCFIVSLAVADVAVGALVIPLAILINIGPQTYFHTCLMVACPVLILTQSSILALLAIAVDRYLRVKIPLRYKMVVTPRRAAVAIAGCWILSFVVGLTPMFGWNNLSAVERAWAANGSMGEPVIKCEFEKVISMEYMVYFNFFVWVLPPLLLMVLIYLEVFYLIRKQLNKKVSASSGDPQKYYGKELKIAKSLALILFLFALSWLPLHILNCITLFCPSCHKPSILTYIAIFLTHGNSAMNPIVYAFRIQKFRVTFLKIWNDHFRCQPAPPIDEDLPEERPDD

Adenosine receptor A2a = Adenosine receptor A2a (Homo sapiens, UniProt P29274); assay: Displacement of [3H]CGS21680 from human recombinant A2A receptor expressed in HEK293 cells; format: cell-based
Sequence of Adenosine receptor A2a (P29274 whole entry): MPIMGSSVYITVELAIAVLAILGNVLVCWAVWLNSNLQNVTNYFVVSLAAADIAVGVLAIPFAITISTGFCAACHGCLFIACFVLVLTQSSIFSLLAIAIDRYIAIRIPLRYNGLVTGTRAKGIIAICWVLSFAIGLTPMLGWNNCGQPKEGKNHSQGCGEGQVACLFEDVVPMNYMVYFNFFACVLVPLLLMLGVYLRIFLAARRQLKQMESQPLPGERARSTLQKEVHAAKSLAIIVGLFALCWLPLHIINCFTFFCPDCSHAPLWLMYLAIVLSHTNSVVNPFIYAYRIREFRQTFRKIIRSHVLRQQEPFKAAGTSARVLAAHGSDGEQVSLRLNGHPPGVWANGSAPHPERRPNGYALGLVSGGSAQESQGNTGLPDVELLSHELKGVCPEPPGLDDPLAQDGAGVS

Adenosine receptor A3 = Adenosine receptor A3 (Homo sapiens, UniProt P0DMS8); assay: Displacement of [3H]AB-MECA from human recombinant A3 receptor expressed in HEK293 cells; format: cell-based
Sequence of Adenosine receptor A3 (P0DMS8 whole entry): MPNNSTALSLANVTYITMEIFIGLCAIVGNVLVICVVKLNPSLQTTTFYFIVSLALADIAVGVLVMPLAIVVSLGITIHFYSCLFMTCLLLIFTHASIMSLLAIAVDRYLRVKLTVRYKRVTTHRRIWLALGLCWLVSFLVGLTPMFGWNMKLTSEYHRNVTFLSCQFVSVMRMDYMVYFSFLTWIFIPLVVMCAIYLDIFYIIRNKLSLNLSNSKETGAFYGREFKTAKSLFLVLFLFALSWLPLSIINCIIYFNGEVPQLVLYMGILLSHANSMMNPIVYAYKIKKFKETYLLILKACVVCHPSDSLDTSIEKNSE

[6] = biological target: Adrenergic receptor alpha-1 (Rattus norvegicus, UniProt P15823+P23944+P43140); assay: Displacement of [3H]prazosine from alpha1 receptor in rat cerebral cortex; format: tissue-based
[7] = biological target: Adrenergic receptor alpha-2 (Rattus norvegicus, UniProt P22086+P19328+P22909); assay: Displacement of [3H][…] from alpha2 receptor in rat cerebral cortex; format: tissue-based
[8] = biological target: Beta-1 adrenergic receptor (Homo sapiens, UniProt P08588); assay: Displacement of [3H](-)CGP 12177 from human recombinant beta-1 receptor expressed in HEK293 cells; format: cell-based
Sequence of Beta-1 adrenergic receptor (P08588 whole entry): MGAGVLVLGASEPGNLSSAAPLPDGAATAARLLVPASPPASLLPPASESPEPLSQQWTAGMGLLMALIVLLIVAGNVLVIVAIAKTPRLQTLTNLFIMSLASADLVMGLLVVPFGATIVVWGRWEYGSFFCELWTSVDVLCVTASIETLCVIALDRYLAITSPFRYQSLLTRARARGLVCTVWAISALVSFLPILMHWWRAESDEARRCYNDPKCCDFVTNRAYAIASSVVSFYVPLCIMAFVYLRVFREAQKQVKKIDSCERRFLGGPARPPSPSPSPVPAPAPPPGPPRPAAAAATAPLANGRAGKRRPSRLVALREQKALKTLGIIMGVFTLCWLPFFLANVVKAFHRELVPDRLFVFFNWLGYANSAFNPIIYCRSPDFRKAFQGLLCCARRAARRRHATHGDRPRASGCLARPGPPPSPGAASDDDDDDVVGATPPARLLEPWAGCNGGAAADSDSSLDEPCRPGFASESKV

[9] = biological target: Beta-2 adrenergic receptor (Homo sapiens, UniProt P07550); assay: Displacement of [3H](-)CGP 12177 from human recombinant beta2 receptor expressed in CHO cells; format: cell-based
[10] = biological target: Type-1 angiotensin II receptor (Homo sapiens, UniProt P30556); assay: Displacement of [125I][Sar1,Ile8]-AT II from human recombinant AT1 receptor expressed in HEK293 cells; format: cell-based
[11] = Displacement of [3H]flunitrazepam from BZD receptor in rat cerebral cortex; format: tissue-based
B2 bradykinin receptor = B2 bradykinin receptor (Homo sapiens, UniProt P30411); assay: Displacement of [3H]bradykinin from human recombinant bradykinin B2 receptor expressed in CHO cells; format: cell-based
[12] = biological target: Cholecystokinin receptor type A (Homo sapiens, UniProt P32238); assay: Displacement of [125I]CCK-8 from human recombinant CCKA receptor expressed in CHO cells; format: cell-based
D(1A) dopamine receptor = D(1A) dopamine receptor (Homo sapiens, UniProt P21728); assay: Displacement of [3H]SCH 23390 from human recombinant dopamine D1 receptor expressed in CHO cells; format: cell-based
D(2) dopamine receptor = D(2) dopamine receptor (Homo sapiens, UniProt P14416); assay: Displacement of [3H]spiperone from human recombinant dopamine D2S receptor expressed in HEK293 cells; format: cell-based
Endothelin-1 receptor = Endothelin-1 receptor (Homo sapiens, UniProt P25101); assay: Displacement of [125I]endothelin-1 from human recombinant ETA receptor expressed in CHO cells; format: cell-based
[13] = Displacement of [3H]GABA from GABA receptor in rat cerebral cortex; format: tissue-based
Galanin receptor type 2 = Galanin receptor type 2 (Homo sapiens, UniProt O43603); assay: Displacement of [125I]Galanin from human recombinant GAL2 receptor expressed in CHO cells; format: cell-based
[14] = biological target: C-X-C chemokine receptor type 2 (Homo sapiens, UniProt P25025); assay: Displacement of [125I]IL-8 from human recombinant CXCR2 receptor expressed in HEK293 cells; format: cell-based
[15] = biological target: C-C chemokine receptor type 1 (Homo sapiens, UniProt P32246); assay: Displacement of [125I]MIP-1a from human recombinant CCR1 receptor expressed in HEK293 cells; format: cell-based
Histamine H1 receptor = Histamine H1 receptor (Homo sapiens, UniProt P35367); assay: Displacement of [3H]pyrilamine from human recombinant histamine H1 receptor expressed in HEK293 cells; format: cell-based
Histamine H2 receptor = Histamine H2 receptor (Homo sapiens, UniProt P25021); assay: Displacement of [125I]APT from human recombinant histamine H2 receptor expressed in CHO cells; format: cell-based
Melanocortin receptor 4 = Melanocortin receptor 4 (Homo sapiens, UniProt P32245); assay: Displacement of [125I]NDP-a-MSH from human recombinant MC4 receptor expressed in CHO cells; format: cell-based
[16] = biological target: Melatonin receptor type 1A (Homo sapiens, UniProt P48039); assay: Displacement of [125I]2-iodomelatonin from human recombinant MT1 receptor expressed in CHO cells; format: cell-based
[17] = biological target: Muscarinic acetylcholine receptor M1 (Homo sapiens, UniProt P11229); assay: Displacement of [3H]pirenzepine from human recombinant muscarinic M1 receptor expressed in CHO cells; format: cell-based
[18] = biological target: Muscarinic acetylcholine receptor M2 (Homo sapiens, UniProt P08172); assay: Displacement of [3H]AF-DX 384 from human recombinant muscarinic M2 receptor expressed in CHO cells; format: cell-based
Sequence of Muscarinic acetylcholine receptor M2 (P08172 whole entry): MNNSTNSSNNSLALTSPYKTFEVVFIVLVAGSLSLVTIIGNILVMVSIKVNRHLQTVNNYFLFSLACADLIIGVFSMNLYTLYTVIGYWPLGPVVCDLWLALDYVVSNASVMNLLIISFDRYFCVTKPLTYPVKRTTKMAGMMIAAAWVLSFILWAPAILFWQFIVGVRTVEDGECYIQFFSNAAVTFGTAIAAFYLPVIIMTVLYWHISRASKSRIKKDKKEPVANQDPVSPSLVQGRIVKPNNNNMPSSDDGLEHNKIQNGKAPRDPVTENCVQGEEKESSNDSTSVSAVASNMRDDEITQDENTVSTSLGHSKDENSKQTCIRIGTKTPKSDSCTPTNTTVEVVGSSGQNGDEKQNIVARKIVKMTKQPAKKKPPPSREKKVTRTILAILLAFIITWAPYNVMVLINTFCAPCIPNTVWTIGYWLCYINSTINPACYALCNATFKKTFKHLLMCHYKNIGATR

[19] = biological target: Muscarinic acetylcholine receptor M3 (Homo sapiens, UniProt P20309); assay: Displacement of [3H]4-DAMP from human recombinant muscarinic M3 receptor expressed in CHO cells; format: cell-based
Substance-K receptor = Substance-K receptor (Homo sapiens, UniProt P21452); assay: Displacement of [125I]NKA from human recombinant NK2 receptor expressed in CHO cells; format: cell-based
Neuromedin-K receptor = Neuromedin-K receptor (Homo sapiens, UniProt P29371); assay: Displacement of [3H]SR 142801 from human recombinant NK3 receptor expressed in CHO cells; format: cell-based
[20] = biological target: Neuropeptide Y receptor type 1 (Homo sapiens, UniProt P25929); assay: Displacement of [125I]peptide YY from human recombinant Y1 receptor expressed in […] cell
[21] = biological target: Neuropeptide Y receptor type 2 (Homo sapiens, UniProt P49146); assay: Displacement of [125I]peptide YY from human recombinant Y2 receptor expressed in KAN-TS cells; format: cell-based
[22] = biological target: Neurotensin receptor type 1 (Homo sapiens, UniProt P30989); assay: Displacement of [125I]Tyr3-neurotensin from human recombinant NT1 receptor expressed in H recombinant CHO cells; format: cell-based
[23] = Displacement of [3H]DADLE from human recombinant delta 2 opioid receptor expressed in CHO cells; format: cell-based
[24] = biological target: Kappa-type opioid receptor (Rattus norvegicus, UniProt P34975); assay: Displacement of [3H]U69593 from rat recombinant kappa opioid receptor expressed in CHO cells; format: cell-based
Mu-type opioid receptor = Mu-type opioid receptor (Homo sapiens, UniProt P35372); assay: Displacement of [3H]DAMGO from human recombinant mu opioid receptor expressed in HEK293 cells; format: cell-based
Nociceptin receptor = Nociceptin receptor (Homo sapiens, UniProt P41146); assay: Displacement of [3H]nociceptin from human recombinant ORL1 receptor expressed in H recombinant HEK293 cells; format: cell-based
Sequence of Nociceptin receptor (P41146 whole entry): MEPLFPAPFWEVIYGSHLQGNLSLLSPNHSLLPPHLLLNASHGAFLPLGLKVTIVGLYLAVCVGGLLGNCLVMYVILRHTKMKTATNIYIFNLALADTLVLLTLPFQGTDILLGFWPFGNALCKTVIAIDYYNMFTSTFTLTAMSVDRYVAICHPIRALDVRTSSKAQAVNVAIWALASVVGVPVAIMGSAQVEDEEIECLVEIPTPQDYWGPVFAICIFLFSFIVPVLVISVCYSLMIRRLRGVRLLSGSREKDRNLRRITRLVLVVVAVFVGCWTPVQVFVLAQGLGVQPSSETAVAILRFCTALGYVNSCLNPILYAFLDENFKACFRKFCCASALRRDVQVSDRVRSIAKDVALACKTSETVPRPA

Thromboxane A2 receptor = Thromboxane A2 receptor (Homo sapiens, UniProt P21731); assay: Displacement of [3H]SQ 29548 from human recombinant TXA2 receptor expressed in HEK293 cells; format: cell-based
[25] = biological target: 5-hydroxytryptamine receptor 1A (Homo sapiens, UniProt P08908); assay: Displacement of [3H]8-OH-DPAT from human recombinant 5HT1A receptor expressed in HEK293 cells; format: cell-based
[26] = biological target: 5-hydroxytryptamine receptor 1B (Rattus norvegicus, UniProt P28564); assay: Displacement of [125I]CYP from 5HT1B receptor expressed in rat cerebral cortex; format: tissue-based
[27] = biological target: 5-hydroxytryptamine receptor 2A (Homo sapiens, UniProt P28223); assay: Displacement of [3H]Ketanserin from human recombinant 5HT2A receptor expressed in HEK293 cells; format: cell-based
[28] = biological target: 5-hydroxytryptamine receptor 3A (Homo sapiens, UniProt P46098); assay: Displacement of [3H]BRL 43694 from human recombinant 5HT3 receptor expressed in CHO cells; format: cell-based
Sequence of 5-hydroxytryptamine receptor 3A (P46098 whole entry): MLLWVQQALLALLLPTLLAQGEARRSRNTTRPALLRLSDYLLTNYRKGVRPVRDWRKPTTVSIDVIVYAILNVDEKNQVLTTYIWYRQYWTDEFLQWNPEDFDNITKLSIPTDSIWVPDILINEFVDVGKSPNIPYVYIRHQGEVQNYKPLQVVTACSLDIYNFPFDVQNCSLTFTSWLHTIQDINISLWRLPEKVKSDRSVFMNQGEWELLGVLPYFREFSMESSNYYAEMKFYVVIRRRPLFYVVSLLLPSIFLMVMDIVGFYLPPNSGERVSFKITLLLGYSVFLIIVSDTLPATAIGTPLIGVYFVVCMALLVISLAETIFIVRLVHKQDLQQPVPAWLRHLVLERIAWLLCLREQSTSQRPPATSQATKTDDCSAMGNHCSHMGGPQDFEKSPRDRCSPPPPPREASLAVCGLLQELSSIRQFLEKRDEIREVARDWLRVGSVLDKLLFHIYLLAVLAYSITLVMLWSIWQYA

[29] = biological target: 5-hydroxytryptamine receptor 5A (Homo sapiens, UniProt P47898); assay: Displacement of [3H]LSD from human recombinant 5HT5A receptor expressed in CHO cells; format: cell-based
[30] = biological target: 5-hydroxytryptamine receptor 6 (Homo sapiens, UniProt P50406); assay: Displacement of [3H]LSD from human recombinant 5HT6 receptor expressed in CHO cells; format: cell-based
[31] = biological target: 5-hydroxytryptamine receptor 7 (Homo sapiens, UniProt P34969); assay: Displacement of [3H]LSD from human recombinant 5HT7 receptor expressed in CHO cells; format: cell-based
[32] = Displacement of [125I]Tyr11-somatostatin-14 from human recombinant sst receptor expressed in AtT-20 cells; format: cell-based; settings: att20
[33] = Displacement of [125I]VIP from human recombinant VIP receptor expressed in H recombinant CHO cells; format: cell-based
Vasopressin V1a receptor = Vasopressin V1a receptor (Homo sapiens, UniProt P37288); assay: Displacement of [3H]AVP from human recombinant V1a receptor expressed in H recombinant CHO cells; format: cell-based
[34] = biological target: Voltage-gated L-type calcium channel (Rattus norvegicus, UniProt P22002+Q02485+P27732); assay: Displacement of [3H](-)D 888 from L-type calcium channel in rat cerebral cortex; format: tissue-based
[35] = biological target: Small conductance calcium-activated potassium channel protein 1 (Rattus norvegicus, UniProt P70606); assay: Displacement of [125I]apamin from SK+Ca channel in rat cerebral cortex; format: tissue-based
[36] = biological target: Sodium-dependent dopamine transporter (Homo sapiens, UniProt Q01959); assay: Displacement of [3H]BTCP from human recombinant dopamine transporter expressed in CHO cells; format: cell-based
Sequence of Sodium-dependent dopamine transporter (Q01959 whole entry): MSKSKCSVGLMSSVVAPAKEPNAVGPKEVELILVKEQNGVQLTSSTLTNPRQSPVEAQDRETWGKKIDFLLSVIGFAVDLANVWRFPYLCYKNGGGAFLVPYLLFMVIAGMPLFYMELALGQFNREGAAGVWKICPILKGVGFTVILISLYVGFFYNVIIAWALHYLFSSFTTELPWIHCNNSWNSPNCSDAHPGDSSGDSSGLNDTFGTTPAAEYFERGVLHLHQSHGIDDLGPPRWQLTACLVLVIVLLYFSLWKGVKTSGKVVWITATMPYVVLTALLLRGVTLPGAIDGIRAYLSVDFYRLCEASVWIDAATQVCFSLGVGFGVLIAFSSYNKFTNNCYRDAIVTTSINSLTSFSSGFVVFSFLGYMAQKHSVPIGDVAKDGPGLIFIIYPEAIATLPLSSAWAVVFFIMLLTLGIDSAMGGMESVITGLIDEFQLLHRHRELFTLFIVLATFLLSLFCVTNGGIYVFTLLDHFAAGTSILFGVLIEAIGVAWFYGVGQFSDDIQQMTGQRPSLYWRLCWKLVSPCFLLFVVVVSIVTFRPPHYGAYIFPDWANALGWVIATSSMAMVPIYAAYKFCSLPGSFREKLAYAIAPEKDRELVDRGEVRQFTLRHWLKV

[37] = biological target: Sodium-dependent serotonin transporter (Homo sapiens, UniProt P31645); assay: Displacement of [3H]imipramine from human recombinant 5HT transporter expressed in CHO cells; format: cell-based

CCCCCCCCCCCCNC(=O)O/N=C(\C)c1cccc(-c2cccs2)c1
pIC50 [1]: 6.94

C/C(=N\OC(=O)N1CCCCC1)c1cccc(-c2ccccc2)c1
pIC50 [1]: 6.66

C/C(=N\OC(=O)Nc1ccccc1)c1cccc(-c2cccs2)c1
pIC50 [1]: 8.10 | inhibition [2]: Active | pIC50 (Cannabinoid receptor 1): < 5.00 | pIC50 (Cannabinoid receptor 2): 5.00 | pIC50 [3]: < 5.00 | pIC50 [4]: 7.00 | pIC50 [5]: < 5.00 | pIC50 (Adenosine receptor A1): < 5.00 | pIC50 (Adenosine receptor A2a): < 5.00 | pIC50 (Adenosine receptor A3): 6.00 | IC50 [6]: > 10 µM | IC50 [7]: > 10 µM | pIC50 [8]: < 5.00 | pIC50 [9]: < 5.00 | pIC50 [10]: < 5.00 | pIC50 [11]: 6.00 | pIC50 (B2 bradykinin receptor): < 5.00 | pIC50 [12]: 6.00 | pIC50 (D(1A) dopamine receptor): < 5.00 | pIC50 (D(2) dopamine receptor): < 5.00 | pIC50 (Endothelin-1 receptor): < 5.00 | pIC50 [13]: < 5.00 | pIC50 (Galanin receptor type 2): < 5.00 | pIC50 [14]: < 5.00 | pIC50 [15]: < 5.00 | pIC50 (Histamine H1 receptor): < 5.00 | pIC50 (Histamine H2 receptor): < 5.00 | pIC50 (Melanocortin receptor 4): < 5.00 | pIC50 [16]: < 5.00 | pIC50 [17]: < 5.00 | pIC50 [18]: < 5.00 | pIC50 [19]: < 5.00 | pIC50 (Substance-K receptor): < 5.00 | pIC50 (Neuromedin-K receptor): < 5.00 | pIC50 [20]: < 5.00 | pIC50 [21]: < 5.00 | pIC50 [22]: < 5.00 | pIC50 [23]: 6.00 | pIC50 [24]: < 5.00 | pIC50 (Mu-type opioid receptor): < 5.00 | pIC50 (Nociceptin receptor): < 5.00 | pIC50 (Thromboxane A2 receptor): < 5.00 | pIC50 [25]: 6.00 | pIC50 [26]: < 5.00 | pIC50 [27]: < 5.00 | pIC50 [28]: < 5.00 | pIC50 [29]: 6.00 | pIC50 [30]: < 5.00 | pIC50 [31]: < 5.00 | pIC50 [32]: < 5.00 | pIC50 [33]: < 5.00 | pIC50 (Vasopressin V1a receptor): < 5.00 | IC50 [34]: > 10 µM | pIC50 [35]: < 5.00 | pIC50 [36]: < 5.00 | pIC50 [37]: < 5.00
